Each structure is given as a SMILES string. Some results are limits rather than exact numbers.

Assay [1] can be described thus: Inhibition of tubulin polymerization.
A further assay deals with 1A9. The assay is described as follows: Antiproliferative activity against human 1A9 cells after 4 days by SRB assay. Type of assay: functional, cell-based. Particulars: 1A9, 96 h. In outline: (§1)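 Compounds were tested as HCl salts and dosed from DMSO. Cells were 1A9 ovarian and MCF-7 breast cancer lines. IC50 is the mean of two independent determinations.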
Another assay relates to MCF7. The assay is described as follows: Antiproliferative activity against human MCF7 cells after 4 days by SRB assay. It counts as functional, cell-based. The settings on record: MCF7, 96 h. In outline:
as §1
Background: Sulforhodamine B stains cellular protein and so reports cell mass.

Assay [2] can be described thus: Anticancer activity against human KBV1 cells expressing P-gp. Type of assay: functional, cell-based. Particulars: KB-V1.

`CC[C@H](C)[C@H](NC(=O)[C@@H](C)N(C)C)C(=O)N[C@H](CC(=O)c1nc(C(=O)N[C@@H](Cc2ccccc2)CC(C)(C)C(=O)O)cs1)C(C)C`: the figures for the IC50 (in assay [1]; in the assay with 1A9; in the assay with MCF7) were 8.5 µM, 14.2 µM and 12.2 µM, respectively.

On to `CC[C@H](C)[C@H](NC(=O)[C@@H](C)N(C)C)C(=O)N[C@H](CC(=O)c1nc(C(=O)N[C@@H](Cc2ccccc2)C[C@H](C)C(=O)O)cs1)C(C)C`, for which the IC50 (usually the midpoint of a concentration-inhibition curve) is 3.6 µM in assay [1] and greater than 50 µM with 1A9.

On to `CC[C@H](C)[C@H](NC(=O)[C@H]1CCCCN1C)C(=O)N[C@H](C[C@H](O)c1nc(C(=O)N[C@@H](Cc2ccccc2)C[C@H](C)C(=O)O)cs1)C(C)C`, for which the IC50 in assay [1] was determined as 1.3 µM; in the assay with 1A9, 5.1 µM; with MCF7, 8.1 µM.

For the molecule `CC[C@H](C)[C@H](NC(=O)[C@@H](C)N(C)C)C(=O)NC(CC(=O)c1nc(C(=O)N[C@H](CCC(=O)O)Cc2ccccc2)cs1)C(C)C` (single isomer, unassigned), the values for the IC50 (in assay [1]; in the assay on 1A9; in the assay on MCF7) were 12.5 µM, 0.3 µM and 0.17 µM, respectively.

Regarding `CN[C@H](C(=O)N[C@H](C(=O)N(C)[C@H](/C=C(\C)C(=O)O)C(C)C)C(C)(C)C)C(C)(C)c1ccccc1` [TALTOBULIN], the 50% inhibitory concentration (IC50) in assay [1] was 0.7 µM; in the assay on 1A9 it was 0.0002 µM; in the assay with MCF7 it was 0.00015 µM.

For `CC[C@H](C)[C@H](NC(=O)[C@H]1CCCCN1C)C(=O)N(COC(=O)CC(C)C)[C@H](C[C@@H](OC(C)=O)c1nc(C(=O)N[C@@H](Cc2ccccc2)C[C@H](C)C(=O)O)cs1)C(C)C` [TUBULYSIN D], half-maximal inhibition in assay [2] (IC50) required 0.00031 µM. That is a sub-nanomolar value.

Regarding `CC[C@H](C)[C@H](NC(=O)[C@H]1CCCCN1C)C(=O)N[C@H](C[C@@H](OC(C)=O)c1nc(C(=O)N[C@@H](Cc2ccccc2)C[C@H](C)C(=O)O)cs1)C(C)C` [TUBULYSIN U], the IC50 worked out at 1.9 µM in assay [1], 0.00065 µM in the assay with 1A9 and 0.0004 µM in the assay on MCF7.

Regarding `CC[C@H](C)[C@H](NC(=O)[C@H]1CCCCN1C)C(=O)N[C@H](C[C@@H](O)c1nc(C(=O)N[C@@H](Cc2ccccc2)C[C@H](C)C(=O)O)cs1)C(C)C` [TUBULYSIN V], the IC50 in assay [1] was determined as 1.1 µM; in the assay with 1A9 it was 0.12 µM; in the assay with MCF7, 0.24 µM.

The values above are taken from ChEMBL document CHEMBL1139371, “Total synthesis and biological evaluation of tubulysin U, tubulysin V, and their analogues” (J Med Chem, 2009).
